We go through 7 molecules from ChEMBL document CHEMBL2417493, “Novel cycloalkylthiophene-imine derivatives bearing benzothiazole scaffold: synthesis, characterization and antiviral activity evaluation” (Bioorg Med Chem Lett, 2013).

The subject of data set [1] is Enterovirus. Put plainly: Antiviral activity against Enterovirus 71 infected in human rhabdomyosarcoma cells assessed as inhibition of virus-induced cytopathogenicity after 48 hrs by crystal violet staining method. In kind it is functional, organism-based. To be noted: for EC50: Enterovirus, 71, 48 h. The method, boiled down: (§1)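 Virus–cell pairings were EV71 in RD, CVB5 in HepG2, ADV7 in HeLa and influenza A H1N1 in MDCK. Compounds were added […], and total infectivity was read by crystal violet staining. EC50 is the concentration reducing viral replication by 50%. Values are mean SD of three independent experiments.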
(Protection from cytopathic effect is a common read-out in antiviral testing.)

Data set [2] is described as follows: Cytotoxicity against human HeLa cells after 72 hrs by MTT assay. In kind it is cell-based. An outline of the steps:
(§2)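 MTT assay on RD (rhabdomyosarcoma), HepG2 and HeLa cell lines. CC50 is the concentration that cut cell viability by 50% relative to 0.1% DMSO-treated mock-control cells. Values are mean and SD of three independent experiments.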

Data set [3] has as its system Influenza A virus. The data set is described as follows: Antiviral activity against influenza A virus H1N1 infected in dog MDCK cells assessed as inhibition of virus-induced cytopathogenicity at 32 ug/ml after 48 hrs by crystal violet staining method. Format: functional, organism-based. The method, boiled down:
(§3)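 Single-concentration screen with these pairings: RD/EV71, HepG2/CVB5, HeLa/ADV7, MDCK/H1N1. Cells were infected and kept 48 h in the presence of compound at one fixed concentration; some EV71 tests used the lower level. Inhibition of virus proliferation was read by crystal violet staining.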

The subject of data set [4] is Coxsackievirus B5. Put plainly: Antiviral activity against Coxsackievirus B5 infected in human HepG2 cells assessed as inhibition of virus-induced cytopathogenicity after 48 hrs by crystal violet staining method. In kind it is functional, organism-based. To be noted: for EC50: Enterovirus B, HepG2, 48 h. The method, boiled down:
as §1

Data set [5] is described as follows: Selectivity index, ratio of CC50 for human HepG2 cells to EC50 for Coxsackievirus B5 infected in human HepG2 cells. Format: toxicity, cell-based. The settings on record: read-out: Ratio CC50/EC50. An outline of the steps:
(§4)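 Antiviral pairings were EV71 in RD cells, CVB5 in HepG2 cells and ADV7 in HeLa cells. Compounds were added […], and total infectivity was read by crystal violet staining. EC50 is the concentration that cut viral replication by 50%. CC50 came from MTT relative to 0.1% DMSO mock control. SI = CC50/EC50. Data are from three independent experiments.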

The subject of data set [6] is unidentified adenovirus. Put plainly: Antiviral activity against Adenovirus type 7 infected in human HeLa cells assessed as inhibition of virus-induced cytopathogenicity after 48 hrs by crystal violet staining method. The settings on record: for EC50: unidentified adenovirus, type 7, HeLa, 48 h. Format: functional, organism-based. The method, boiled down: as §1
The nature of data set [7]: Cytotoxicity against human rhabdomyosarcoma cells after 72 hrs by MTT assay. Format: cell-based, Rhabdomyosarcoma cell. The method, boiled down: as §2
For data set [8], the system named is Influenza A virus. Put plainly: Antiviral activity against influenza A virus H1N1 infected in dog MDCK cells assessed as inhibition of virus-induced cytopathogenicity after 48 hrs by crystal violet staining method. Format: functional, organism-based. An outline of the steps:
as §1

Data set [9] in a line: Selectivity index, ratio of CC50 for human rhabdomyosarcoma cells to EC50 for Enterovirus 71 infected in human rhabdomyosarcoma cells. Format: toxicity. The settings on record: read-out: Ratio CC50/EC50. An outline of the steps: as §4
Data set [10] can be described thus: Cytotoxicity against human HepG2 cells after 72 hrs by MTT assay. In kind it is cell-based. The method, boiled down: as §2
In general terms: Tetrazolium dyes change colour on reduction, which living cells bring about.

For data set [11], the system named is Enterovirus. The data set is described as follows: Antiviral activity against Enterovirus 71 infected in human rhabdomyosarcoma cells assessed as inhibition of virus-induced cytopathogenicity at 32 ug/ml after 48 hrs by crystal violet staining method. Format: functional. To be noted: Enterovirus, 71, 48 h. An outline of the steps: as §3
In data set [12] the test system is unidentified adenovirus. Put plainly: Antiviral activity against Adenovirus type 7 infected in human HeLa cells assessed as inhibition of virus-induced cytopathogenicity at 32 ug/ml after 48 hrs by crystal violet staining method. To be noted: type 7, HeLa. Format: functional. The method, boiled down: as §3
Data set [13] in a line: Selectivity index, ratio of CC50 for human HeLa cells to EC50 for Adenovirus type 7 infected in human HeLa cells. To be noted: read-out: Ratio CC50/EC50. In kind it is toxicity, cell-based. An outline of the steps: as §4
Data set [14] has as its system Coxsackievirus B5. Put plainly: Antiviral activity against Coxsackievirus B5 infected in human HepG2 cells assessed as inhibition of virus-induced cytopathogenicity at 32 ug/ml after 48 hrs by crystal violet staining method. In kind it is functional. To be noted: Enterovirus B, HepG2, 48 h. The method, boiled down: as §3
Data set [15] has as its system Enterovirus. Put plainly: Antiviral activity against Enterovirus 71 infected in human rhabdomyosarcoma cells assessed as inhibition of virus-induced cytopathogenicity at 16 ug/ml after 48 hrs by crystal violet staining method. Format: functional. To be noted: Enterovirus, 71, 48 h. An outline of the steps: as §3

One may read the EC50 as the concentration at which the effect is half-maximal. For orientation: CC50 means the concentration at which the toxic effect on the cells reaches its halfway point. Low values mean harm at low concentration, high ones better tolerance by the cells. As a reminder, the inhibition is the change of the read-out against control, counted positive when it falls.

≈ marks a conversion by molar mass, not a printed value. Calls of active or inactive are those of the source. The rule behind the calls is not given here. Some results are limits rather than exact numbers.

For the molecule `C(=N\c1sc2c(c1-c1nc3ccccc3s1)CCCC2)/c1ccccc1`, the half-maximal effective concentration (EC50) in data set [1] was 14.2 µg/mL (≈ 37.9 µM); in [4], 32.9 µg/mL (≈ 87.8 µM); in data set [6], 12.5 µg/mL (≈ 33.4 µM). Also, the CC50 at 72 h came to 333 µg/mL (≈ 890 µM) in [2], 71.1 µg/mL (≈ 190 µM) in [7] and 308 µg/mL (≈ 821 µM) in data set [10]. Further, the inhibition entry in data set [3] is “Active”. Further, the selectivity ratio in [5] came to 9.3; in data set [9] it was 4.9; in data set [13], 26.5. In addition, the “inhibition (INH)” value in [8] is under 50%. Moreover, the inhibition at 32 µg/mL in [11], in [12] and in [14] was 60% each time.

In the case of `Oc1ccccc1/C=N/c1sc2c(c1-c1nc3ccccc3s1)CCCC2`, the inhibition entry in [1], in data set [4] and in data set [6] was “Dose-dependent effect” throughout. The EC50 was found to be 2 µg/mL (≈ 5.12 µM) in data set [1], 5.4 µg/mL (≈ 13.8 µM) in [4] and 10.8 µg/mL (≈ 27.7 µM) in data set [6]. Moreover, the figures for the CC50 at 72 h in [2], in data set [7] and in data set [10] were 122 µg/mL (≈ 312 µM), 42.4 µg/mL (≈ 108 µM) and 114 µg/mL (≈ 292 µM), respectively. For the same molecule, the inhibition result in data set [3] is “Active”. For the same molecule, the selectivity ratio in data set [5] stood at 20.8; in data set [9], 20.3; in [13], 11.1. Also, in data set [8], the “inhibition (INH)” value is reported as under 50%. For the same molecule, the inhibition at 32 µg/mL in [12] and in data set [14] was 60% in each case. Also, the inhibition at 16 µg/mL in data set [15] was 60%.

With `NC(=O)c1ncn([C@@H]2O[C@H](CO)[C@@H](O)[C@H]2O)n1` [RIBAVIRIN], the EC50 was 49.2 µg/mL (≈ 201 µM) in data set [1], 22.3 µg/mL (≈ 91.3 µM) in data set [4] and 27.8 µg/mL (≈ 114 µM) in [6]. For the same molecule, the CC50 at 72 h in data set [2], in data set [7] and in data set [10] was over 500 µg/mL each time. Besides, the selectivity ratio in data set [5] is over 20; in [9], over 10; in data set [13], over 15.

Regarding `Nc1sc2c(c1-c1nc3cc(Cl)ccc3s1)CCC2`, the inhibition entry in [1], in [4] and in [6] was “Dose-dependent effect” in each case. In addition, the EC50 turned out to be 1.2 µg/mL (≈ 3.91 µM) in [1], 6.4 µg/mL (≈ 20.9 µM) in data set [4] and 9.8 µg/mL (≈ 31.9 µM) in data set [6]. Besides, the cytotoxic concentration (CC50) at 72 h was found to be 75.1 µg/mL (≈ 245 µM) in data set [2], 59.1 µg/mL (≈ 193 µM) in data set [7] and 67.8 µg/mL (≈ 221 µM) in [10]. Moreover, the selectivity ratio is 10.4 in data set [5], 46.9 in data set [9] and 7.6 in data set [13]. Besides, the “inhibition (INH)” value in data set [8] is reported as under 50%.

Consider `Nc1sc2c(c1-c1nc3cc(Cl)ccc3s1)CCCC2`, for which the inhibition entry in [1], in data set [4] and in data set [6] was “Dose-dependent effect” in each case. Also, the EC50 in data set [1] was determined as 1.3 µg/mL (≈ 4.05 µM); in data set [4], 3.5 µg/mL (≈ 10.9 µM); in [6], 5 µg/mL (≈ 15.6 µM). The CC50 at 72 h in data set [2] was found to be 107 µg/mL (≈ 333 µM); in data set [7] it was 43.5 µg/mL (≈ 136 µM); in data set [10], 93.7 µg/mL (≈ 292 µM). Moreover, the selectivity ratio in data set [5] came to 26.7; in [9], 33.7; in [13] it was 20.9. Moreover, the “inhibition (INH)” value in data set [8] was under 50%.

As to `Oc1ccccc1/C=N/c1sc2c(c1-c1nc3ccccc3s1)CCC2`, the figures for the EC50 in data set [1], in data set [4] and in data set [6] were 7.9 µg/mL (≈ 21 µM), 11.1 µg/mL (≈ 29.5 µM) and 17.4 µg/mL (≈ 46.2 µM), respectively. The CC50 at 72 h in [2] turned out to be 168 µg/mL (≈ 446 µM); in data set [7] it was 100 µg/mL (≈ 266 µM); in [10], 156 µg/mL (≈ 414 µM). Moreover, in data set [3], the inhibition result was “Active”. Moreover, the selectivity ratio in data set [5] was found to be 13.8; in [9], 12.6; in [13], 9.6. Besides, the “inhibition (INH)” value in data set [8] is under 50%. For the same molecule, the results for the inhibition at 32 µg/mL in data set [11], in data set [12] and in [14] were 50%, 60% and 60%, respectively.

`Fc1ccc(/C=N/c2sc3c(c2-c2nc4ccccc4s2)CCCC3)cc1`: the inhibition result in [1], in [4] and in [6] was “Dose-dependent effect” each time. Besides, the EC50 stood at 6.9 µg/mL (≈ 17.6 µM) in [1], 9.7 µg/mL (≈ 24.7 µM) in [4] and 21.1 µg/mL (≈ 53.8 µM) in data set [6]. Also, the CC50 at 72 h in data set [2] was 277 µg/mL (≈ 705 µM); in data set [7], 230 µg/mL (≈ 586 µM); in data set [10], 324 µg/mL (≈ 826 µM). Further, in data set [3], the inhibition entry was “Active”. Further, the selectivity ratio in data set [5] stood at 33.2; in data set [9], 32.8; in data set [13], 13.1. Besides, in [8], the “inhibition (INH)” value is under 50%. The inhibition at 32 µg/mL in data set [12] and in data set [14] was 60% in each case. Besides, in [15], the inhibition at 16 µg/mL turned out to be 60%.
